The source made the active and inactive calls. The rule behind the calls is not given here.
Tests used:
[1] = (§1) Binding affinity to mouse anti-dsDNA monoclonal antibody R4A assessed as inhibition of RA4 binding to DWEYS peptide preincubated for 1 hr followed by DWEYS peptide addition measured after 1 hr by ELISA
Procedure, shortened: (§2)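 Competitive ELISA: plates coated with DWEYS peptide overnight at 37 °C uncovered, blocked 3% BSA/PBS 1 h 37 °C. Compounds at varying concentrations preincubated with R4A (20 µg/mL) 1 h 37 °C, then added to washed wells 1 h 37 °C. Detection with alkaline phosphatase anti-mouse IgG (1:1000, 1 h RT), pNPP substrate 30–60 min, absorbance 405 nm.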

Mus musculus [2] = species: Mus musculus; experiment: as §1; procedure, shortened: as §2
Mus musculus [3] = experiment: Toxicity in CD-1 mouse assessed as tissue abnormalities administered daily for 1 week; type: organism-based; conditions: in vivo, 168 h
Mus musculus [4] = species: Mus musculus; experiment: Binding affinity to mouse anti-dsDNA monoclonal antibody R4A assessed as inhibition of RA4 binding to mouse kidney glomeruli antigens by measuring suppression of antibody deposition in kidney glomeruli at 50 uM preincubated for 1 hr followed by glomeruli addition by fluorescence microscopic analysis
Procedure, shortened: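 Murine glomeruli isolated and adhered to glass slides. R4A (20 µg/mL) preincubated with compound (50 µM) 1 h at 37 °C, then applied to glomeruli 1 h at room temperature. Bound antibody detected with FITC-conjugated anti-mouse IgG, PBS washes, fluorescence imaging.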

Mus musculus [5] = experiment: Toxicity in CD-1 mouse assessed as behavioral changes administered daily for 1 week; type: organism-based; conditions: in vivo, 168 h
Mus musculus [6] = species: Mus musculus; experiment: Binding affinity to mouse anti-dsDNA monoclonal antibody R4A assessed as inhibition of RA4 binding to DWEYS peptide at 5 to 50 uM preincubated for 1 hr followed by DWEYS peptide addition measured after 1 hr by ELISA; procedure, shortened: as §2
Mus musculus [7] = experiment: Reduction in crescents score in kidney of NZB/NZW F1 mouse systemic lupus erythematosus model at 5 mg/kg/day, ip bid administered on day 1 at 22 weeks of age measured daily during compound dosing at 60 weeks by conglomerate blinded analysis; type: functional, organism-based
Procedure, shortened: (§3)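 Female NZB/W F1 mice dosed ip twice daily (5 mg kg−1 day−1) from 22 weeks of age. Formalin-fixed, paraffin-embedded kidney sections stained with H&E and scored blind by one investigator, 0–3+ each for glomerular sclerosis, hypercellularity, crescents, interstitial nephritis and perivascular infiltrates. Combined scores assessed at 60 weeks.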

Mus musculus [8] = experiment: Reduction in glomerular cellularity score in kidney of NZB/NZW F1 mouse systemic lupus erythematosus model at 5 mg/kg/day, ip bid administered on day 1 at 22 weeks of age measured daily during compound dosing at 60 weeks by conglomerate blinded analysis; type: functional, organism-based; procedure, shortened: as §3
Mus musculus [9] = experiment: Inhibition of IgG level in glomeruli of NZB/NZW F1 mouse systemic lupus erythematosus model at 5 mg/kg/day, ip bid administered on day 1 at 22 weeks of age; type: functional, organism-based
Procedure, shortened: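 Female NZB/W F1 mice dosed ip twice daily (5 mg kg−1 day−1) from 22 weeks of age. Formalin-fixed, paraffin-embedded terminal kidney sections from three representative mice per group stained for mouse IgG in glomeruli.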

Mus musculus [10] = experiment: Reduction in glomerular sclerosis score in kidney of NZB/NZW F1 mouse systemic lupus erythematosus model at 5 mg/kg/day, ip bid administered on day 1 at 22 weeks of age measured daily during compound dosing at 60 weeks by conglomerate blinded analysis; type: functional, organism-based; procedure, shortened: as §3
Mus musculus [11] = experiment: Inhibition of glomerulonephropathy in kidney of NZB/NZW F1 mouse systemic lupus erythematosus model at 5 mg/kg/day, ip bid administered on day 1 at 22 weeks of age measured at 60 weeks by hematoxylin and eosin staining based assay; type: functional, organism-based; procedure, shortened: as §3
Mus musculus [12] = species: Mus musculus; experiment: Neuroprotective activity in C57BL/6 mouse assessed as inhibition of R4A-induced hippocampal neuron apoptosis at 50 uM pretreated to mouse followed by R4A injection measured after 1 day by TUNEL assay; type: functional
Procedure, shortened: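 Male C57BL/6 mice (30–34 g) anesthetized with 2.5% avertin ip. R4A (20 µg/mL) preincubated with vehicle or compound (50 µM) and injected stereotaxically (2 µL) into dorsal hippocampus CA1.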

Mus musculus [13] = experiment: Inhibition of lymphocyte aggregation in kidney of NZB/NZW F1 mouse systemic lupus erythematosus model at 5 mg/kg/day, ip bid administered on day 1 at 22 weeks of age measured at 60 weeks by hematoxylin and eosin staining based assay; type: functional, organism-based; procedure, shortened: as §3
Mus musculus [14] = experiment: anti-DWEYS peptide reactivity in serum of NZB/NZW F1 mouse systemic lupus erythematosus model at 5 mg/kg/day, ip bid administered on day 1 to 71
Mus musculus [15] = experiment: Reduction in interstitial inflammation score in kidney of NZB/NZW F1 mouse systemic lupus erythematosus model at 5 mg/kg/day, ip bid administered on day 1 at 22 weeks of age measured daily during compound dosing at 60 weeks by conglomerate blinded analysis; type: functional, organism-based; procedure, shortened: as §3
Mus musculus [16] = experiment: Toxicity in NZB/W F1 mouse systemic lupus erythematosus model assessed as body weight loss at 5 mg/kg/day, ip bid administered on day 1 at 22 weeks of age measured daily during compound dosing up to 34 weeks of age; type: organism-based; conditions: in vivo
Procedure, shortened: (§4)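 Female NZB/W F1 mice from 22 weeks of age, before severe proteinuria, grouped by matched mean proteinuria and body weight (n = 10/group). Vehicle or compound at 5 mg kg−1 day−1 given ip twice daily. Body weight weekly, proteinuria every 2 weeks. Removal on ≥20% weight loss, prostration, or ≥3+ proteinuria two consecutive weeks; study end at 46 weeks.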

Mus musculus [17] = experiment: Inhibition of tubule dilation and casts in kidney of NZB/NZW F1 mouse systemic lupus erythematosus model at 5 mg/kg/day, ip bid administered on day 1 at 22 weeks of age measured at 60 weeks by hematoxylin and eosin staining based assay; type: functional, organism-based; procedure, shortened: as §3
Mus musculus [18] = experiment: Induction of delayed onset of systemic lupus erythematosus disease in NZB/W F1 mouse model at 5 mg/kg/day, ip bid administered on day 1 at 22 weeks of age measured daily during compound dosing up to 34 weeks of age; type: functional; procedure, shortened: as §4
Mus musculus [19] = experiment: Toxicity in NZB/W F1 mouse systemic lupus erythematosus model assessed as prostration at 5 mg/kg/day, ip bid administered on day 1 at 22 weeks of age measured daily during compound dosing up to 34 weeks of age; type: organism-based; conditions: in vivo; procedure, shortened: as §4
Mus musculus [20] = experiment: Toxicity in CD-1 mouse assessed as drug tolerance at 1 mg/kg, iv as infusion or 10 mg/kg via oral gavage measured up to 60 mins for iv dosing or up to 240 mins for oral gavage; type: organism-based; conditions: in vivo
Mus musculus [21] = experiment: Increase in disease free survival in NZB/W F1 mouse systemic lupus erythematosus model at 5 mg/kg/day, ip bid administered on day 1 at 22 weeks of age measured daily during compound dosing up to 34 weeks of age; type: functional, organism-based; procedure, shortened: as §4

Row | Structure (SMILES) | IC50 [1] [µM] | inhibition (Mus musculus [2]) | inhibition (Mus musculus [4]) | inhibition (Mus musculus [6]) | Activity (Mus musculus [3]) | Activity (Mus musculus [5]) | other results
1 | CC(C)(C)NC(=O)[C@@H]1CN(Cc2cccnc2)CCN1C[C@@H](O)C[C@@H](Cc1ccccc1)C(=O)N[C@H]1c2ccccc2C[C@H]1O |  |  |  | Active |  |  | 
2 | Cc1c(O)cccc1C(=O)N[C@@H](CSc1ccccc1)[C@H](O)CN1C[C@H]2CCCC[C@H]2C[C@H]1C(=O)NC(C)(C)C |  | Dose-dependent effect | Active | Active |  |  | 
3 | Cc1cccc(C)c1OCC(=O)N[C@@H](Cc1ccccc1)[C@@H](O)C[C@H](Cc1ccccc1)NC(=O)[C@H](C(C)C)N1CCCNC1=O |  | Dose-dependent effect |  | Active |  |  | 
4 | Cc1c(O)cccc1CN[C@@H](CSc1ccccc1)[C@H](O)CN1C[C@H]2CCCC[C@H]2C[C@H]1CNC(C)(C)C | 7.27 | Dose-dependent effect | Active |  | Non-Toxic | Non-Toxic | inhibition (Mus musculus [12]): Active

More lines, main results first:

Row | IC50 [1] [µM] | inhibition (Mus musculus [2]) | inhibition (Mus musculus [4]) | inhibition (Mus musculus [6]) | Structure (SMILES) | Activity (Mus musculus [3]) | Activity (Mus musculus [5]) | other results
5 | 2.08 | Dose-dependent effect | Active |  | CNCCCN[C@H](CN[C@@H](Cc1ccccc1)C[C@H](O)[C@H](Cc1ccccc1)NCCOc1c(C)cccc1C)C(C)C | Non-Toxic | Non-Toxic | 
6 | 42.7 |  |  |  | CC(C)(C)NC[C@@H]1CNCCN1C[C@@H](O)C[C@H](CN[C@H]1c2ccccc2C[C@H]1O)Cc1ccccc1 |  |  | 
7 | 4.5 | Dose-dependent effect | Active |  | CC(C)(C)NC[C@@H]1CC2CCCCC2CN1C[C@@H](O)[C@H](Cc1ccccc1)NC[C@H](CCN)NCC1Nc2ccccc2CC1O (stereo partly drawn) | Non-Toxic | Non-Toxic | Activity (Mus musculus [7]): Active; Activity (Mus musculus [8]): Active; inhibition (Mus musculus [9]): Active; Activity (Mus musculus [10]): Active; inhibition (Mus musculus [11]): Active; inhibition (Mus musculus [12]): Active; inhibition (Mus musculus [13]): Active; inhibition (Mus musculus [14]): Active; Activity (Mus musculus [15]): Active; Activity (Mus musculus [16]): < 20%; inhibition (Mus musculus [17]): Active; Time (Mus musculus [18]): 26 - 36 weeks; Activity (Mus musculus [19]): Non-Toxic; Activity (Mus musculus [20]): Non-Toxic; Activity (Mus musculus [21]): Active
